Compound activity: PubChem, several laboratories
CaV13 FRET inh – Primary screen for inhibitors of IQ motif and Ca2+-dependent inactivation inhibitor domain binding in CACNA1D, Förster resonance energy transfer in living cells, …; HEK cells, CFP/YFP FRET ICDI-IQ, plate reader, 10 min; percent FRET-ratio fall versus neutral wells; inhibition, % at 12.3 µM; 0.098% of 340,000 active; AID 743397;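 active = mean replicate inhibition of at least 30% and at least 1% of replicates passing that level; inconclusive = only one of the two criteria is met; inactive = neither criterion is met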;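 also: 0% = median of the neutral control wells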
Hck-Nef inh – inhibitors of Nef-activated human Hck kinase, primary screen, biochemical, Z-Lyte FRET, 384-well, Hck-YEEI; Recombinant Hck-YEEI plus Nef, Z-Lyte FRET kinase assay; inhibition, % at 20 µM; 0.68% of 220,000 active;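 active = Hck-Nef kinase inhibition above about 50%, limit read from the data; inactive = inhibition below that limit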;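 also: 0% = DMSO with Hck plus Nef and 100% = Hck alone without Nef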
Runt-CBFb FRET – inhibitors of RUNX1 Runt–CBFb binding, primary screen, biochemical, FRET, Cerulean-Runt, Venus-CBFb, uHTS | Runt-related transcription factor 1 (Homo sapiens) + Core-binding factor subunit beta … | Cerulean-Runt/Venus-CBFb FRET ratio 530/480, 1 h | inhibition, % at 20 µM | 0.46% of 220,000 active | AID 1496, 2009;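 active = inhibition over about 50% at 20 µM in the single-dose screen, limit read from the data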;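 also: 0% = DMSO wells and 100% = excess unlabeled CBFb competitor control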
Target sequence (Q01196 whole entry, looked up): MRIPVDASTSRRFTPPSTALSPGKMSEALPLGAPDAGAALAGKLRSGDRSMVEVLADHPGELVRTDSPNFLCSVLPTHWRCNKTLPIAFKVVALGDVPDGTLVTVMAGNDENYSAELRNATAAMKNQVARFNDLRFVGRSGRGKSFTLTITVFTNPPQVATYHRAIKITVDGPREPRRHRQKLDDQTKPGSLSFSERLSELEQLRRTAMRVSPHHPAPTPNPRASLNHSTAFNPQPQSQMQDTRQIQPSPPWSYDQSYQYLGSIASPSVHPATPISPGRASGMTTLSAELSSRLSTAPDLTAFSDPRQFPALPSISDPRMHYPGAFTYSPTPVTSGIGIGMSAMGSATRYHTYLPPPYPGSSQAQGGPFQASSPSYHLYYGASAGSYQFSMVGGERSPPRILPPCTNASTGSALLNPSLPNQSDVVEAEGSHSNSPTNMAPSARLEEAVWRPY
Target sequence (Q13951 whole entry, looked up): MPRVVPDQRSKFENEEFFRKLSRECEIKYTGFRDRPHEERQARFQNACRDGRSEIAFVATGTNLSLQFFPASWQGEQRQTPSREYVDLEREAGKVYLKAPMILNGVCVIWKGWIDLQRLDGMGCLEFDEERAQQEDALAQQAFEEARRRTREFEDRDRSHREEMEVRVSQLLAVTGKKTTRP
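Assay system: Cerulean-Runt domain fusion protein, energy donor; Signal: fluorescence energy transfer, 422 nm excitation, 530/480 nm emission; Timing: 1 h compound exposure, room temperature; Control set: unlabeled CBFb; Medium: Tris buffer pH 7.5 with salts and BSA; Compound: single test concentration of 20 µM, 1% DMSO final; Probe or stimulus: Venus-CBFb 100 nM.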
RanGTP-Impb inh – inhibitors of RanGTP-importin-beta interaction, primary screen, biochemical, FRET, CFP-Ran, YFP-importin-beta, homogeneous. cell-free CFP-Ran/YFP-importin-beta FRET ratio. Ran GTPase (GTP-bound) - importin-beta complex. inhibition, % (concentration not given with the values). 1.1% of 300,000 active;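 active = more than half of the replicate wells show a fall in the fluorescence ratio signal beyond about 16%, limit read from the data, passing the limit was not always enough; inconclusive = exactly half of the replicate wells pass the set limit; inactive = fewer than half of replicates pass the limit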;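 also: 0% = DMSO wells and 100% = Ran loaded with GDP instead of GTP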
Runt-SMMHC FRET – inhibitors of RUNX1 Runt–CBFb-SMMHC binding, primary screen, biochemical, FRET, Cerulean-Runt, Venus-CBFb-SMMHC, uHTS; Runt-related transcription factor 1 (Homo sapiens) + Core-binding factor subunit beta …; Cerulean-Runt/Venus-CBFb-SMMHC FRET ratio 530/480, 1 h; inhibition, % at 20 µM; 0.74% of 220,000 active; AID 1434, 2008;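 active = mean inhibition across duplicate retests at 20 µM reaching about 50%, limit read from the data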;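 also: 0% = DMSO wells and 100% = wells with excess untagged CBFb-SMMHC; inhibitors lower the FRET ratio by blocking Runt binding to CBFb-SMMHC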
* hit, by the source's call; ? = inconclusive; . = no result shown. In the library only some 1.5% were active in any assay of this set; here they are far more common.

SMILES	CaV13 FRET inh	Hck-Nef inh	Runt-CBFb FRET	RanGTP-Impb inh	Runt-SMMHC FRET
CC(C)(C)c1ccc(CSc2ccc(S(=O)(=O)N3CCOCC3)cn2)cc1	-2.4	.	.	.	.
O=C(Cc1ccc(F)cc1)Nc1nnc(SCC(=O)NC2CCCC2)s1	-2.1	15.1	0.1	26.8*	-0.6
CCC(C)[C@H](NC(=O)N1CCCCC1)C(=O)OC (some centres undefined)	-17.4	7.6	1.4	23.1*	-5.2
C/C(=N\NC(=O)c1nnn(-c2nonc2N)c1C(C)C)c1cc(C)sc1C	-6.3	.	.	97.4*	.
N#CC1=C(N)Oc2cc(N)ccc2C1c1ccsc1 (centres undefined)	-5.1	0.7	22.9	33.2*	23.2
Cc1ccc(S(=O)(=O)c2cc3ccccc3oc2=O)cc1	-4.9	-0.7	-6.5	?	-26.3
O=C(/C=C/c1ccc([N+](=O)[O-])cc1)c1cccs1	-4.7	5.5	4.9	-2.7	1.0
Cc1ccc(S(=O)(=O)c2c(N)n(NC(=O)C3CC3)c3nc4ccccc4nc23)cc1	.	73.1*	29.2	8.7	75.5*
CCN1CCN(C(=O)CSc2cc(=O)n(CC)c3ccccc23)CC1	-7.9	0.4	-0.9	36.8*	-0.6
COCCNc1oc(/C=C/c2ccccc2)nc1C#N	4.2	67.0*	9.5	1.5	32.8
O=C(Nc1nc2ccccc2s1)c1cc2c(s1)-c1ccccc1OC2	-3.7	35.6	18.8	36.8*	58.6*
N#CC1=C(N)Oc2cc3ccccc3cc2C1c1cccs1 (centres undefined)	-3.9	-2.7	-6.7	-2.0	-10.1
CCOc1ccc(NC(=O)CN2C(=O)S/C(=C/c3cccn3C)C2=O)cc1	-10.0	17.9	-11.7	16.4*	-46.7
N#CC1=C(N)Oc2cc(N)ccc2C1c1cccc(Br)c1 (centres undefined)	-2.2	.	.	54.9*	.
O=C(NCc1cccnc1)c1csc([C@@H]2C[C@H](O)[C@@H](CO)O2)n1	-4.9	.	.	.	.
O=C(NCCc1ccccc1)c1c(O)c2ccccc2[nH]c1=O	-2.6	.	.	?	.
COc1cccc(/C(O)=C/c2nc3ccc(C(=O)NCCc4cccc(C)c4)cc3[nH]c2=O)c1	-4.9	-0.4	-3.9	43.3*	-54.0
Cc1ccc(CN2C(=O)N/C(=C\c3cccn3-c3cccc(C(=O)O)c3)C2=O)cc1	-5.1	38.5	18.1	0.8	10.2
O=C(N/N=C/c1ccc(OCC(=O)N2CCOCC2)cc1)c1ccccc1Cl	-3.9	2.5	1.9	-2.9	-3.0
O=C(Nc1cc(S(=O)(=O)N2CCOCC2)ccc1N1CCOCC1)c1cccs1	-2.4	.	.	.	.
O=C(COC(=O)/C=C/c1ccc(OC(F)F)cc1)Nc1ccc2[nH]c(=O)[nH]c2c1	-4.2	.	.	.	.
CCOc1ccc(S(=O)(=O)N(CC)CC(=O)NCc2cccnc2)cc1	-7.8	.	.	6.8	.
CCNC(=O)/C(C#N)=C/c1c(N2CCN(c3cccc(Cl)c3)CC2)nc2c(C)cccn2c1=O	-13.2	.	.	6.3	.
Cc1ccc(-n2nc(C)c(NS(=O)(=O)c3ccccc3)c2C)cc1C	-7.6	-2.3	-0.6	36.3*	1.5
O=C1N=c2ccccc2=C1c1sc(Nc2cccc(O)c2)nc1O	-5.0	.	.	-2.3	.
SMILES	CaV13 FRET inh	Hck-Nef inh	Runt-CBFb FRET	RanGTP-Impb inh	Runt-SMMHC FRET
O=C(O)C1CCCCC1C(=O)Nc1cc(Cl)ccc1Cl (centres undefined)	-4.5	-0.1	-1.7	-0.8	-3.1
COc1ccc(NC(=O)C2CC(=O)N(CCc3ccc(F)cc3)C2)c(OC)c1 (centres undefined)	-3.0	.	.	0.8	.
CC1CN(Cc2nnc(-c3ccccc3)o2)CC(C)O1 (centres undefined)	2.7	2.4	0.5	-0.8	-6.2
CN1CCN(C(=O)c2ccc3c(=O)n(-c4ccc(F)cc4)c(=S)[nH]c3c2)CC1	-2.7	1.2	2.2	-1.4	1.0
N=c1c(C(=O)NCc2ccc(F)cc2)cc2c(=O)n3ccccc3nc2n1CCCN1CCOCC1	.	69.3*	12.5	.	65.3*
CN1/C(=C\C=C(/C#N)C(=O)Nc2ccccc2F)C(C)(C)c2ccccc21	0.3	2.2	-0.6	122.3*	58.5*
CCOC(=O)c1sc2c(c1C)C(c1cccs1)C1=C(CCCC1=O)N2 (centres undefined)	-2.3	17.5	99.3*	?	111.4*
CN(CC(=O)Nc1ccc(F)cc1)C(=O)C1CCN(C(=O)Nc2ccccc2)CC1	-3.0	.	.	.	.
C=CCNC(=O)/C(C#N)=C/c1c(N2CCN(c3ccccc3)CC2)nc2c(C)cccn2c1=O	-14.3	.	.	27.6*	.
O=C(O)CN1C(=O)C2C3CC(C2C1=O)C1C(c2ccc(F)cc2)c2sc(=O)[nH]c2SC31 (centres undefined)	-20.6	24.1	33.4	79.1*	25.5
COc1cc(C2C(C#N)=C(N)Oc3cc(N(C)C)ccc32)cc2c1OCO2 (centres undefined)	.	4.7	-8.8	26.9*	13.2
COc1c(C)cccc1C(=O)NC(=S)Nc1ccccc1N1CCCC1	-6.9	.	.	-0.8	.
CN(NC(=O)c1ccccc1Cl)c1ncc(C(F)(F)F)cc1Cl	-3.8	5.2	0.4	-4.7	0.8
Cc1cc(C)c(OCCN2CCOCC2)c(Cl)c1	-4.4	.	.	-5.9	.
O=C(Nc1ccc(Cl)cn1)c1cc2c(s1)-c1ccccc1OC2	-17.9	47.5	32.5	58.0*	37.8
CCOC(=O)c1c[nH]c2nc(C)ccc2c1=O	-5.1	9.9	7.1	24.0*	30.0
COc1ccc(C2C=C(c3ccccc3)Nc3ncnn32)cc1 (centres undefined)	.	0.7	18.4	5.9	62.6*
Cc1cc([N+](=O)[O-])nn1CC(=O)N1N=C(C(F)F)CC1(O)C(F)F (centres undefined)	-19.7	2.6	-2.0	-1.7	-2.3
CCC1CCCCN1C(=O)CCS(=O)(=O)c1ccc2c(c1)CCN2C(C)=O (centres undefined)	-14.3	.	.	-1.7	.
